{"source": "paper PMC5237706", "about": "(Acta Pharmaceutica Sinica. B, 2016)", "key": {"[1]": {"tested_on": "H2O2 production in energized hepatic mitochondria", "assay": "Mitochondrial H2O2 production", "assay_type": "biochemical, rat", "conditions": "DCFDA, Fig. 2B", "summary_of_the_method": "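DCFDA (8 μmol/L) added to energized rat hepatic mitochondria (1 mg/mL) in standard medium (sucrose 250, HEPES 10, glutamate 10, malate 5 mmol/L; pH 7.4). Test compound added; incubated 15 or 30 min in the dark at 25 °C. Fluorescence ex 485/em 521 nm, expressed as percent of control. Mean±SEM, three independent experiments.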"}, "[2]": {"tested_on": "cyt c release from energized mitochondria", "assay": "Cyt c release from mitochondria", "assay_type": "biochemical, rat", "conditions": "Fig. 7D"}, "[3]": {"tested_on": "human hepatoma HepG2 cells", "assay": "Antiproliferative activity, SRB assay, HepG2", "assay_type": "cell-based", "conditions": "for TI 24 h / TI 48 h: TI=IC50 L02 normal cell/IC50 HepG2 cancer cell", "summary_of_the_method": "(§1)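 Cells seeded at 5×10^4/well and grown 24 h, then exposed to test compound (DMSO stock) for 24 h or 48 h. Processed by standard SRB method with absorbance at 540 nm. IC50 from log plot of percent of control vs concentration. HepG2 kept in RPMI 1640; L02 and WI38 in DMEM; all with 10% FBS, 1% penicillin–streptomycin, 37 °C, 5% CO2. TI = IC50 normal cells / IC50 HepG2.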"}, "human hepatic L02 cells": {"tested_on": "human hepatic L02 cells", "assay": "Antiproliferative activity, SRB assay, L02", "assay_type": "cell-based", "summary_of_the_method": "as §1"}, "CAT": {"biological_target": "T1, CAT (Rattus norvegicus, UniProt P04762)", "T1 sequence (P04762 1-527)": "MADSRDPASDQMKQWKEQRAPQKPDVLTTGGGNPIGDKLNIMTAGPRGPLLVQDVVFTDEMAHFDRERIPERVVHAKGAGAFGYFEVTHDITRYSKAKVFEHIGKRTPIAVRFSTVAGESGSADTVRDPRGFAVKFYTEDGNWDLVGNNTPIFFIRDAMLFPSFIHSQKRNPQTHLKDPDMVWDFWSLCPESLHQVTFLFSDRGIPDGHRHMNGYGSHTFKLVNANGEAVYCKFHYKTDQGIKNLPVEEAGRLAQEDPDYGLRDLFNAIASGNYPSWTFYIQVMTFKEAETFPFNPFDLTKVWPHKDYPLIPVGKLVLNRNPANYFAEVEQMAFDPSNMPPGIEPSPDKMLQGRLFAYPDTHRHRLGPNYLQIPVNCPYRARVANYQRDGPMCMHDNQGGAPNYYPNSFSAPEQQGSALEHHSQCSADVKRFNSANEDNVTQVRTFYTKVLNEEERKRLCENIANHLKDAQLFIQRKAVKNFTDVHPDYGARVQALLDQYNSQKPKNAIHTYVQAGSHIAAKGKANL", "assay": "Mitochondrial CAT activity", "assay_type": "biochemical", "conditions": "10 μmol/L, 15 and 30 min", "summary_of_the_method": "(§2)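 Energized liver mitochondria from male Wistar rats incubated with test compound (10 μmol/L) for 15 or 30 min. Then sonicated in 5 s pulses for 5 cycles. SOD, GSH-Px and CAT activities measured with commercial kits per instructions. Mean±SEM of three independent experiments.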"}, "mitochondrial SOD": {"tested_on": "mitochondrial SOD", "assay": "Mitochondrial SOD activity", "assay_type": "biochemical, rat", "conditions": "10 μmol/L, 15 and 30 min", "summary_of_the_method": "as §2"}, "[4]": {"tested_on": "diploid human WI38 fibroblasts", "assay": "Antiproliferative activity, SRB assay, WI38", "assay_type": "cell-based", "summary_of_the_method": "as §1"}, "GSH-Px": {"tested_on": "GSH-Px", "assay": "Mitochondrial GSH-Px activity", "assay_type": "biochemical, rat", "conditions": "10 μmol/L, 15 and 30 min", "summary_of_the_method": "as §2"}, "[5]": {"tested_on": "lipid peroxidation in the energized hepatic mitochondria", "assay": "Mitochondrial lipid peroxidation induced by FeCl2/ascorbate", "assay_type": "biochemical, rat", "conditions": "for inhibition of lipid peroxidation at 6 μmol/L: Fig. 1B", "summary_of_the_method": "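Rat liver mitochondria (1 mg/mL, standard medium pH 7.4) with test compound (6 μmol/L). Peroxidation started with FeCl2 20 μmol/L/ascorbate 100 μmol/L and run 30 min. TCA-TBA-HCl stock plus 0.02% BHT added, then heated 15 min in a hot-water bath, cooled and centrifuged. A532 read; MDA calculated with ε532=1.5×10^5 mol/(L·cm). Three independent experiments.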"}, "[6]": {"tested_on": "energized hepatic mitochondria (mPTP opening)", "assay": "Mitochondrial swelling", "assay_type": "biochemical, rat", "conditions": "Fig. 5B; for induction of mitochondrial swelling at 10 μmol/L: 10 μmol/L alone", "summary_of_the_method": "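Energized rat hepatic mitochondria (1 mg/mL) in sucrose/HEPES/glutamate/malate medium, pH 7.4. Swelling followed as apparent A540 change after adding test compound (concentration series; 10 μmol/L alone or with Ca2+ 0.1 μmol/L). CsA 1 μmol/L added to suspensions containing 20 μmol/L compound. […]; mean±SEM of three independent experiments.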"}}, "note": "Like-named read-outs stand apart in the source and are kept apart here.", "data": [{"smiles": "CCCC[P+](c1ccccc1)(c1ccccc1)c1ccccc1", "note": "[ButylTPP]", "values": [{"measurement": "effect on endogenous H2O2 levels at 10 μmol/L", "setting": "[1]", "value": "did not affect"}, {"measurement": "induction of cyt c release at 10 μmol/L", "setting": "[2]", "value": "had no effects"}, {"measurement": "TI 24 h", "setting": "[3]", "value": 4.76}, {"measurement": "TI 48 h", "setting": "[3]", "value": 5.58}, {"measurement": "IC50", "setting": "[3]; read-out: IC50 HepG2 24 h, HepG2, 24 h, SRB", "value": "25.4 ± 1.02", "unit": "µM"}, {"measurement": "IC50", "setting": "[3]; read-out: IC50 HepG2 48 h, HepG2, 48 h, SRB", "value": "12.8 ± 0.87", "unit": "µM"}, {"measurement": "IC50", "setting": "human hepatic L02 cells; read-out: IC50 L02 24 h, L02, 24 h, SRB", "value": "121 ± 9.97", "unit": "µM"}, {"measurement": "IC50", "setting": "human hepatic L02 cells; read-out: IC50 L02 48 h, L02, 48 h, SRB", "value": "71.4 ± 6.64", "unit": "µM"}, {"measurement": "effect on CAT activity", "setting": "CAT", "value": "did not alter"}, {"measurement": "effect on SOD activity", "setting": "mitochondrial SOD", "value": "did not alter"}, {"measurement": "IC50", "setting": "[4]; read-out: IC50 WI38 24 h, WI38, 24 h, SRB", "value": "179 ± 3.73", "unit": "µM"}, {"measurement": "IC50", "setting": "[4]; read-out: IC50 WI38 48 h, WI38, 48 h, SRB", "value": "88.5 ± 3.95", "unit": "µM"}, {"measurement": "effect on GSH-Px activity", "setting": "GSH-Px", "value": "did not alter"}, {"measurement": "inhibition of lipid peroxidation at 6 μmol/L", "setting": "[5]", "value": "ineffective"}, {"measurement": "induction of mitochondrial swelling at 10 μmol/L", "setting": "[6]", "value": "triggered swelling"}]}, {"smiles": "O=C(O)/C=C/c1ccc(O)c(O)c1", "note": "[CaA, caffeic acid]", "values": [{"measurement": "induction of cyt c release at 10 μmol/L", "setting": "[2]", "value": "had no effects"}, {"measurement": "IC50", "setting": "[3]; Homo sapiens, HepG2, 24 h, read-out: IC50 HepG2 24 h, HepG2, 24 h, SRB", "value": "201 ± 3.88", "unit": "µM"}, {"measurement": "IC50", "setting": "[3]; Homo sapiens, HepG2, 48 h, read-out: IC50 HepG2 48 h, HepG2, 48 h, SRB", "value": "93 ± 1.35", "unit": "µM"}, {"measurement": "TI 24 h", "setting": "[3]", "value": 2.01}, {"measurement": "TI 48 h", "setting": "[3]", "value": 1.68}, {"measurement": "IC50", "setting": "human hepatic L02 cells; Homo sapiens, L02, 24 h, read-out: IC50 L02 24 h", "value": "403 ± 18.9", "unit": "µM"}, {"measurement": "IC50", "setting": "human hepatic L02 cells; Homo sapiens, L02, 48 h, read-out: IC50 L02 48 h", "value": "156 ± 8.83", "unit": "µM"}, {"measurement": "IC50", "setting": "[4]; Homo sapiens, WI-38, 24 h, read-out: IC50 WI38 24 h", "value": "281 ± 9.47", "unit": "µM"}, {"measurement": "IC50", "setting": "[4]; Homo sapiens, WI-38, 48 h, read-out: IC50 WI38 48 h", "value": "198 ± 7.78", "unit": "µM"}, {"measurement": "inhibition of lipid peroxidation at 6 μmol/L", "setting": "[5]", "value": "ineffective"}, {"measurement": "effect on lipid peroxidation, various concentrations", "setting": "[5]; Fig. 1A", "value": "no effect"}, {"measurement": "mitochondrial swelling with Ca2+", "setting": "[6]; 10 μmol/L + 0.1 μmol/L Ca2+", "value": "failed to cause swelling"}, {"measurement": "induction of mitochondrial swelling at 10 μmol/L", "setting": "[6]", "value": "neither MitoCA nor CaA induced swelling"}]}]}
